Reference: ChEMBL document CHEMBL2321648, “Structure-based discovery of pyrazolobenzothiazine derivatives as inhibitors of hepatitis C virus replication” (J Med Chem, 2013)

Legend:
[1] = system: Hepatitis C virus; test: Antiviral activity against Hepatitis C virus subtype 1b infected in human HuH5.2 cells assessed as inhibition of virus-induced cytopathic effect; type: functional, organism-based, Hepacivirus hominis; details: genotype 1b, Huh-5-2
In short: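 Eight-step 1:2 dilution series, 72 h at 37 °C. Cells lysed and luciferase luminescence read, expressed as % of untreated controls. EC50 taken from the dose-response curve, means ± SD of at least three independent experiments.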

[2] = Cytotoxicity against human HuH5.2 cells by MTS assay; type: cell-based, Huh-5-2
[3] = system: Hepatitis C virus; test: Binding affinity to Hepatitis C virus (isolate Con1) NS5B […] by surface plasmon resonance analysis; design: species or system Hepacivirus hominis
[4] = Selectivity index, ratio of CC50 for human HuH5.2 cells to EC50 for Hepatitis C virus subtype 1b; type: toxicity; details: read-out: Ratio CC50/EC50
In short: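 Ratio of CC50 (MTS, 72 h) to EC50 (luciferase replicon read-out), both measured in parallel in Huh 5-2 replicon cells.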

[5] = system: Hepatitis C virus; test: Inhibition of N-terminal His-tagged recombinant Hepatitis C virus subtype 1b NS5B Cdelta21 RNA dependent RNA polymerase expressed in Escherichia coli at 50 uM by liquid scintillation counting analysis
In short: (§1)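 N-His-tagged NS5BCΔ21 (NIH1b), purified from E. coli DH5α on Ni-NTA, 100 ng per reaction. Reaction stopped with cold TCA/pyrophosphate, products filter-precipitated and scintillation-counted. Compound tested at 50 µM, activity relative to DMSO control.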

[6] = system: Hepatitis C virus; test: Inhibition of N-terminal His-tagged recombinant Hepatitis C virus subtype 1b NS5B Cdelta21 RNA dependent RNA polymerase expressed in Escherichia coli by liquid scintillation counting analysis
In short: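 Dose-response with 8–12 concentrations, in duplicate in two independent experiments. IC50 obtained by nonlinear regression, means ± SD.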

[7] = system: Hepatitis C virus; test: Inhibition of N-terminal His-tagged recombinant Hepatitis C virus subtype 1b N-terminal His-tagged expressed in Escherichia coli at 50 uM by liquid scintillation counting analysis relative to control; in short: as §1
[8] = system: Hepatitis C virus; test: Inhibition of N-terminal His-tagged recombinant Hepatitis C virus subtype 1b N-terminal His-tagged expressed in Escherichia coli at non-toxic concentration by liquid scintillation counting analysis relative to control
In short: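 Recombinant NS5B genotype 1b (NIH1b) was His-tagged, C-terminally truncated by 21 residues, expressed in E. coli DH5α and purified on Ni-NTA. Products were TCA-precipitated on filters and counted by scintillation relative to the DMSO control. Compounds were screened at 50 µM.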

[9] = system: Hepatitis C virus; test: Antiviral activity against Hepatitis C virus subtype 1b infected in human Huh-9-13 cells assessed as inhibition of virus-induced cytopathic effect; type: functional, organism-based, Hepacivirus hominis; details: genotype 1b

`CS(=O)(=O)Nc1ccc(NC(=O)c2nn(-c3ccccc3)c3c2NS(=O)(=O)c2ccccc2-3)cc1` gave an EC50 [1] of 14 µM and a CC50 [2] of over 239 µM.

In the case of `CS(=O)(=O)Nc1ccc(NC(=O)c2nn(-c3cccc([N+](=O)[O-])c3)c3c2NS(=O)(=O)c2ccccc2-3)cc1`, the EC50 [1] is reported as over 220 µM, the EC90 [1] is reported as over 220 µM and the Kd [3] is reported as 14 µM. For the same compound, the selectivity ratio [4] was at least 1, the CC50 [2] was over 220 µM and the inhibition at 50 µM [5] was 33.7%.

Work on `CS(=O)(=O)Nc1ccc(NC(=O)c2nn(-c3ccccc3[N+](=O)[O-])c3c2NS(=O)(=O)c2ccccc2-3)cc1` yielded an EC50 [1] of 17.8 µM and a CC50 [2] of over 220 µM.

In the case of `CS(=O)(=O)Nc1ccc(NC(=O)c2nn(-c3ccc([N+](=O)[O-])cc3)c3c2NS(=O)(=O)c2ccccc2-3)cc1`, the EC50 [1] is reported as 7.9 µM and the IC50 [6] is reported as 7.7 µM.

In the case of `CN1c2c(C(=O)Nc3ccc(NS(C)(=O)=O)cc3)nn(-c3cccc(N)c3)c2-c2ccccc2S1(=O)=O`, the EC50 [1] is reported as 9.2 µM, the inhibition at 50 µM [7] is reported as 45.8% and the inhibition at 50 µM [5] is reported as 45.8%.

`CN1c2c(C(=O)Nc3ccc(NS(C)(=O)=O)cc3)nn(-c3ccccc3N)c2-c2ccccc2S1(=O)=O` gave an EC50 [1] of 26 µM.

`CN1c2c(C(=O)Nc3ccc(NS(C)(=O)=O)cc3)nn(-c3ccc(N)cc3)c2-c2ccccc2S1(=O)=O` showed an EC50 [1] of 12 µM.

In the case of `CN1c2c(C(=O)Nc3ccc(N)cc3)nn(-c3cccc(F)c3)c2-c2ccccc2S1(=O)=O`, the EC50 [1] is reported as 19 µM, the inhibition at 50 µM [7] is reported as 31.5% and the inhibition at 50 µM [5] is reported as 31.5%.

Compound `CN1c2c(C(=O)Oc3ccc(NS(C)(=O)=O)cc3)nn(-c3cccc(F)c3)c2-c2ccccc2S1(=O)=O` has an EC50 [1] of 88 µM, an inhibition at 50 µM [7] of 21% and an inhibition at 50 µM [5] of 21.4%.

With `COC(=O)c1nn(-c2cccc(F)c2)c2c1N(C)S(=O)(=O)c1ccccc1-2` the EC50 [1] was 172 µM, the “inhibition (INH)” value [8] was 40% and the inhibition at 50 µM [7] was 11%. It also gave an inhibition at 50 µM [5] of 10.6%.

`CN1c2c(C(=O)Nc3ccc(NS(C)(=O)=O)cc3)nn(-c3cccc(F)c3)c2-c2ccccc2S1(=O)=O` gave an EC50 [1] of 7.5 µM and an EC50 [9] of 3.6 µM.

`CN1c2c(C(=O)Nc3ccc(NS(C)(=O)=O)cc3)nn(-c3ccccc3F)c2-c2ccccc2S1(=O)=O` gave an EC50 [1] of 6.4 µM.

With `CN1c2c(C(=O)Nc3ccc(NS(C)(=O)=O)cc3)nn(-c3ccc(F)cc3)c2-c2ccccc2S1(=O)=O` the EC50 [1] was 23 µM.
